Results as given in ChEMBL document CHEMBL2146419, “Effects of polyphenol compounds on influenza A virus replication and definition of their mechanism of action” (Bioorg Med Chem, 2012).
Activity calls are given as the source filed them. No cut-off for these calls is given here.

Key:
MDCK [1] = assay: Inhibition of PKC/p38MAPK-mediated nuclear-cytoplasmic viral nucleoprotein export in dog MDCK cells infected with Influenza virus A/Puerto Rico/8/34 H1N1 assessed as increase in nucleoprotein level in nucleus measured at 8 hrs post-infection by Western blot analysis; format: cell-based; conditions: Canis lupus familiaris
How it was run: (§1)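 Cytosolic and nuclear extracts from treated and untreated infected MDCK cells were run on SDS-PAGE and immunoblotted with anti-NP antibodies. Blots were stripped and reprobed for α-tubulin (cytosol) or lamin A/C (nucleus). Densitometry is given as the NP/tubulin or NP/lamin ratio; one representative experiment of three.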

Influenza A virus [2] = assay: Downregulation of HA protein expression in Influenza virus A/Puerto Rico/8/34 H1N1 infected in dog MDCK cells measured at 24 hrs post-infection; format: functional, organism-based; conditions: A/Puerto Rico/8/1934(H1N1)
How it was run: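 PR8-infected MDCK cells, untreated or treated, were lysed at 24 h. Homogenates were run on 12% gels under reducing conditions, blotted to nitrocellulose and probed with goat polyclonal anti-influenza antibodies. Densitometry was expressed as the ratio of each viral protein to actin, relative to untreated infected cells.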

Influenza A virus [3] = assay: Antiviral activity against Influenza virus A/Puerto Rico/8/34 H1N1 infected in dog MDCK cells incubated for 1 hr post-infection followed by compound washout by hemagglutininating unit assay; format: functional, organism-based; conditions: A/Puerto Rico/8/1934(H1N1)
[4] = molecular target: T1, Protein kinase C (PKC) (Homo sapiens) (UniProt O94806+P41743+P17252+P05129+Q05655+P05771+Q05513+Q02156+P24723+Q15139+Q04759); assay: Inhibition of PKC-mediated JNK phosphorylation in human NCI-H292 cells infected with Influenza virus A/Puerto Rico/8/34 H1N1 measured at 6 hrs post-infection by immunoblotting analysis; format: cell-based
How it was run: (§2)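 NCI-H292 cells, mock- or PR8-infected at 1 M.O.I., were treated and lysed 6 h p.i. Lysates were run on 10% SDS–PAGE and blotted with rabbit anti-phospho-PKD, -ERK1/2, -p38MAPK or -JNK antibodies. Membranes were then stripped and reprobed for the corresponding total proteins.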

MDCK [5] = assay: Cytotoxicity against dog MDCK cells assessed as morphological alterations incubated for 24 hrs followed by compound wash out measured after 24 hrs by microscopic analysis; format: cell-based, Canis lupus familiaris
How it was run: (§3)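 Confluent MDCK monolayers plated at 2×10^5/ml were treated after 24 h with compound at 5–40 μg/ml and incubated a further 24 h. Assessed by microscopic examination of morphology, Trypan blue exclusion for viability, and cell counts for multiplication rate.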

Influenza A virus [6] = assay: Antiviral activity against Influenza virus A/Puerto Rico/8/34 H1N1 infected in dog MDCK cells incubated at 8 hrs post-infection measured after 24 hrs by hemagglutininating unit assay relative to control; format: functional, organism-based; conditions: A/Puerto Rico/8/1934(H1N1)
How it was run: (§4)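 Treatment of PR8-infected MDCK cells started at 2, 4, 6 or 8 h p.i. and compound stayed in the medium through 24 h p.i. Virus yield in the supernatant was read by HAU at 24 h p.i. as a percentage of DMSO-treated control infected cells. Means of two experiments, each in duplicate.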

MDCK [7] = assay: Cytotoxicity against dog MDCK cells assessed as modification of cell multiplication rate incubated for 24 hrs followed by compound wash out measured after 24 hrs by cell counting analysis; format: cell-based, Canis lupus familiaris; how it was run: as §3
Influenza A virus [8] = assay: Antiviral activity against Influenza virus A/Puerto Rico/8/34 H1N1 infected in dog MDCK cells incubated at 6 hrs post-infection measured after 24 hrs by hemagglutininating unit assay relative to control; format: functional, organism-based; conditions: A/Puerto Rico/8/1934(H1N1); how it was run: as §4
Influenza A virus [9] = assay: Antiviral activity against Influenza virus A/Puerto Rico/8/34 H1N1 infected in dog MDCK cells incubated at 2 hrs post-infection measured after 24 hrs by hemagglutininating unit assay relative to control; format: functional, A/Puerto Rico/8/1934(H1N1); how it was run: as §4
MDCK [10] = assay: Restoration of GSH level in dog MDCK cells infected with Influenza virus A/Puerto Rico/8/34 H1N1 measured at 24 hrs post-infection by DTNB-based colometric assay; format: functional, cell-based; conditions: Canis lupus familiaris
How it was run: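 MDCK cells, infected or mock-infected and treated, were assayed for intracellular GSH and GSSG with a glutathione assay kit at 24 h p.i. Results are in nmol per mg protein, as the mean of two experiments each in duplicate, compared against mock-infected cells.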

[11] = molecular target: T1, Protein kinase C (PKC) (Homo sapiens); assay: Inhibition of PKC-mediated p38MAPK phosphorylation in human NCI-H292 cells infected with Influenza virus A/Puerto Rico/8/34 H1N1 measured at 6 hrs post-infection by immunoblotting analysis; format: cell-based; how it was run: as §2
[12] = molecular target: T1, Protein kinase C (PKC) (Homo sapiens); assay: Inhibition of PKC-mediated PKD phosphorylation in human NCI-H292 cells infected with Influenza virus A/Puerto Rico/8/34 H1N1 measured at 6 hrs post-infection by immunoblotting analysis; format: cell-based; how it was run: as §2
MDCK [13] = assay: Inhibition of PKC/p38MAPK-mediated nuclear-cytoplasmic viral ribonucleoprotein export in dog MDCK cells infected with Influenza virus A/Puerto Rico/8/34 H1N1 measured at 8 hrs post-infection by inmmunofluorescence; format: cell-based; conditions: Canis lupus familiaris
How it was run: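 MDCK cells were infected with PR8 at 1 M.O.I. for single-cycle replication. At 8 h p.i. cells were fixed, permeabilized and stained with DAPI, then with anti-NP primary and FITC-conjugated secondary antibody. NP localization was assessed by fluorescence microscopy.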

[14] = molecular target: T1, Protein kinase C (PKC) (Homo sapiens); assay: Inhibition of PKC-mediated ERK2 phosphorylation in human NCI-H292 cells infected with Influenza virus A/Puerto Rico/8/34 H1N1 measured at 6 hrs post-infection by immunoblotting analysis; format: cell-based; how it was run: as §2
MDCK [15] = assay: Cytotoxicity against dog MDCK cells assessed as loss of cell viability incubated for 24 hrs followed by compound wash out measured after 24 hrs by trypan blue exclusion assay; format: cell-based, Canis lupus familiaris; how it was run: as §3
Influenza A virus [16] = assay: Antiviral activity against Influenza virus A/Puerto Rico/8/34 H1N1 infected in dog MDCK cells incubated for 1 hr prior to infection by hemagglutininating unit assay; format: functional, organism-based; conditions: A/Puerto Rico/8/1934(H1N1)
How it was run: (§5)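 Timing variants, each read by HAU of virus yield from MDCK cells: PR8 stock preincubated 1 h with compound before infection; compound present only during the 1 h adsorption; or cells pretreated overnight with washout just before viral challenge.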

MDCK [17] = assay: Restoration of GSH level in dog MDCK cells infected with Influenza virus A/Puerto Rico/8/34 H1N1 assessed as viral protein localization on peri-nuclear zone measured at 24 hrs post-infection by immunofluorescence assay; format: functional, cell-based; conditions: Canis lupus familiaris
MDCK [18] = assay: Inhibition of PKC/p38MAPK-mediated nuclear-cytoplasmic viral nucleoprotein export in dog MDCK cells infected with Influenza virus A/Puerto Rico/8/34 H1N1 assessed as decrease in nucleoprotein level in cytoplasm measured at 8 hrs post-infection by Western blot analysis; format: cell-based; conditions: Canis lupus familiaris; how it was run: as §1
Influenza A virus [19] = assay: Antiviral activity against Influenza virus A/Puerto Rico/8/34 H1N1 infected in dog MDCK cells assessed as inhibition of viral replication at 20 ug/mL incubated at 1 hr post-infection measured after 24 hrs by hemagglutininating unit assay relative to control; format: functional; conditions: A/Puerto Rico/8/1934(H1N1)
How it was run: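 MDCK cells infected with PR8; 1 h after adsorption they were washed, and compound (5–20 μg/ml) or DMSO was added and kept on throughout. Virus released into the supernatant was titrated by HAU assay 24 h p.i. Yield is a percentage of control infected cells given 0.02% DMSO. Means of four experiments, each in duplicate.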

MDCK [20] = assay: Restoration of GSH level in dog MDCK cells infected with Influenza virus A/Puerto Rico/8/34 H1N1 assessed as impairment of viral protein localization on plasma membrane measured at 24 hrs post-infection by immunofluorescence assay; format: functional, cell-based; conditions: Canis lupus familiaris
Influenza A virus [21] = assay: Antiviral activity against Influenza virus A/Puerto Rico/8/34 H1N1 infected in dog MDCK cells incubated at 4 hrs post-infection measured after 24 hrs by hemagglutininating unit assay relative to control; format: functional, A/Puerto Rico/8/1934(H1N1); how it was run: as §4
Influenza A virus [22] = assay: Antiviral activity against Influenza virus A/Puerto Rico/8/34 H1N1 infected in dog MDCK cells incubated overnight prior to infection followed by compound washout by hemagglutininating unit assay; format: functional, organism-based; conditions: A/Puerto Rico/8/1934(H1N1); how it was run: as §5

SMILES | inhibition (MDCK [1]) | Activity (Influenza A virus [2]) | Activity (Influenza A virus [3]) | inhibition [4] | Activity (MDCK [5]) | Activity (Influenza A virus [6]) | Activity (MDCK [7]) | Activity (Influenza A virus [8]) | Activity (Influenza A virus [9]) [%] | Activity (MDCK [10]) | inhibition [11] | inhibition [12] | inhibition (MDCK [13]) | inhibition [14] | Activity (MDCK [15]) | Activity (Influenza A virus [16]) | Activity (MDCK [17]) | inhibition (MDCK [18]) | Activity (MDCK [20]) | Activity (Influenza A virus [21]) [%] | also measured
O=C1/C(=C/c2ccc(O)c(O)c2)COC/C1=C\c1ccc(O)c(O)c1 | Active | Active | inactive | Active | Non-toxic | inactive | Non-toxic | Active | 79 | Active | Active | Active | Active | inactive | Non-toxic | inactive | Active | Active | Active | 79 | inhibition at 20 µg/mL (Influenza A virus [19]): 75%; Activity (Influenza A virus [22]): inactive
O=C(/C=C/c1ccc(O)cc1)c1ccc(O)cc1O [ISOLIQUIRITIGENIN] | Active | Active | inactive | Active | Non-toxic | inactive | Non-toxic | Active | 79 | Active | Active | Active | Active | inactive | Non-toxic | inactive | Active | Active | Active | 79 | inhibition (Influenza A virus [19]): Active; Activity (Influenza A virus [22]): inactive
